# Experimental data as given in PubChem BioAssay.
# Values without a mark were called inactive. Results filed as inconclusive are left out. Activity calls are given as the source filed them.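 Rule for the calls, unless noted: active = RAM network inhibition above 8.4% in each of two replicates, 3 SD over the compound average; inconclusive = above 8.4% inhibition in only one replicate; inactive = 8.4% inhibition or less in each replicate.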
# Experiments:
# [1] = S. cerevisiae growth inhibition in permissive medium (OD615), pilot counter-assay for S. cerevisiae lifespan shortening project, permissive growth control (AID 705;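 active = growth inhibition above 25% in both replicates, a cutoff set 3 SD above the mean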); conditions: OD615, 24 h, at 10 µM, stronger effect = higher value
# Outline: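 System: S. cerevisiae with engineered DeaD lifespan system. Medium: SC raffinose/galactose permissive medium. Doses: single compound dose of 10 µM, 0.25% DMSO final. Schedule: 24 h exposure, 30 °C. Measured by: OD615 turbidity read. Read-out: growth inhibition.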
# [2] = S. cerevisiae growth inhibition in restrictive medium, OD615, pilot screen, restrictive growth control, yeast lifespan reduction project (AID 706;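 active = growth inhibition above a set limit, 3 SD over mean compound inhibition, in both replicates, cut at about 43% in these data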;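 note: modified DeaD lifespan yeast strain shifted to restrictive glucose medium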); conditions: OD615, 48 h, at 10 µM, stronger effect = higher value
# Outline: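 Assay system – genetically modified Saccharomyces cerevisiae, DeaD replicative lifespan assay strain · Medium – CSMM-D glucose medium · Doses – 10 µM compound, 0.25% DMSO · Times – 4 h pre-incubation, 48 h exposure at 30 °C · Signal – optical density at 615 nm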
# [3] = doxorubicin toxicity protection in MRP-1 cells – H69AR cells, CellTiter-Glo, duplicate, MRP-1 activator project, pilot screen (AID 807;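 active = viability increase at or above a cutoff of the median across tested compounds plus 3 SD, cut at about 8.5% in these data, passing the limit was not always enough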;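 note: compound pretreatment 18-22 h then 72 h combined with doxorubicin; 0% = doxorubicin alone and 100% = vehicle without doxorubicin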); conditions: H69AR viability with doxorubicin, CellTiter-Glo luminescence; at 10 µM; stronger effect = higher value
# [4] = viability of HCT116 without oncogenic beta-catenin – human colon tumor cells, pilot screen (AID 823;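 active = cell viability at or below a set limit in both duplicate runs, the limit being the all-compound median minus 4 SD, cut at about 23% in these data, passing the limit was not always enough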;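 note: 0% = wells killed by 20 µM Hyamine and 100% = untreated DMSO cell wells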); conditions: HCT116 beta-catenin knockout viability, CellTiter-Glo, 60 h; at 10 µM; stronger effect = lower value
# [5] = RAM pathway blockade in budding yeast – dse1pr::URA3 reporter, 5-FOA selection, pilot screen (AID 869;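 active = inhibition over a set limit, the all-compound mean plus 3 SD, in both replicate runs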;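 note: 0% = DMSO wells with no growth and 100% = 10 µM 1-NA-PP1 with full growth; RAM network block rescues cells from 5-FOA so hits raise OD615 growth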); conditions: S. cerevisiae dse1pr::URA3 5-FOA growth, OD615, 2 d; at 10 µM; stronger effect = higher value; strain carries analog-sensitive mutant Cbk1 kinase
# [6] = RAM signaling pathway blockade in yeast – S. cerevisiae, Pdr1DBD-CYC8 efflux-inhibited sensitized strain, primary screen (AID 1298);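 note: 0% = DMSO untreated cells without growth and 100% = 10 µM 1-NA-PP1 full growth; higher means more yeast growth rescued from 5-FOA killing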; conditions: S. cerevisiae cbk1-as DSE1-URA3 strain, 5-FOA growth OD615, 2 d; at 50 µM; stronger effect = higher value
SMILES,growth inhibition [1] [%],growth inhibition [2] [%],viability increase [3] [%],viability [4],inhibition [5] [%],RAM network inhibition [6] [%]
CCN1CCN(Cc2nc3c(c(=O)n(C)c(=O)n3C)n2CCCc2ccccc2)CC1,-5.05,-8.71,-4.04,91%,0.665,7.54
CCC(=O)c1cc(F)c(N2CCN(S(=O)(=O)c3ccccc3)CC2)cc1C,-21.4,0.885,0.77,59.2%,0.65,1.67
COc1ccc(C2c3c(oc4ccccc4c3=O)C(=O)N2c2ccccn2)cc1OC (stereo unspecified),-10.4,-11.2,-6.93,72.7%,2.8,2.68
CCC1SC2=NC(C)=C(C(=O)OC)C(c3ccc(C(=O)OC)cc3)N2C1=O (stereo unspecified),6.67,35.7,3.25,101%,1.47,9.87
COc1cc(-c2nc3cnccn3c2Nc2ccc3c(c2)OCCO3)ccc1O,-15.6,-2.52,-7.25,84.5%,2.98,11.8
CCN(CC)S(=O)(=O)c1cc(Br)ccc1OC,9.34,-11.1,-4.03,94.8%,0.72,1.97
O=C(Cn1c(=O)sc2ccccc21)Nc1ccc2c(c1)OCCO2,-22.9,-7.4,-4.54,93.9%,1.6,6.6
CC(=O)c1cccc(NC(=O)N2CCCC2C(=O)Nc2c(C)cccc2C)c1 (stereo unspecified),-22.1,-1.14,-2.28,94.1%,1.62,3.69
Brc1cc(Br)c2ncnc(N3CCCCC3)c2c1,-2.35,-19.5,-7.95,15.9% (active),2.7,2.58
O=C1CC(N2CCN(Cc3ccc4c(c3)OCO4)CC2)C(=O)N1Cc1ccc(N2CCCC2=O)cc1 (stereo unspecified),-28.2,-0.61,-1.61,90.3%,2.29,7.63
Cc1ccc2c(c1)c(C)c(C)n2CC(O)Cn1nc(C)cc1C (stereo unspecified),-13,3.35,-4.76,87.1%,2.1,0.58
Cn1ccnc1SCC(=O)NC1CCCCC1,-11.1,-7.09,-0.96,100%,3.6,1.87
Cc1ccc(C(=O)N2CCN(C)CC2)cc1S(=O)(=O)N1CCCCC1,0.05,-11.5,-2.65,90.1%,1.31,0.57
Cc1cc(C)c(C)c(S(=O)(=O)Nc2ccccc2C(=O)NCCCn2ccnc2)c1C,-28,12.5,-5.57,70.2%,0.75,0.27
COc1ccc(NS(=O)(=O)c2cccc(-c3nnc4n3CCCCC4)c2)cc1,-9.52,10.2,-3.38,92.6%,1.11,1.97
CN1CCc2c(sc3nc(SCC(N)=O)n(-c4ccccc4)c(=O)c23)C1,-17.8,9.25,-0.53,84.3%,4.08,3.54
Cn1c(/C(C#N)=C2/CCCCCN2)nc2ccccc21,-8.98,-2.55,-2.4,89.6%,0.395,1.35
CCOC(=O)C1CCN(CCC(=O)Nc2cccc(Cl)c2C)CC1,-11.2,-0.95,-2.59,94.6%,1.46,2.35
Cc1ccc(Cn2c(Sc3nccc(C)n3)nc3c2c(=O)[nH]c(=O)n3C)cc1,-22.6,2.41,-2.6,83.5%,2.89,3.29
Cc1c(C(=O)Nc2ccncc2)sc2nc(-c3ccc(F)cc3)cn12,-5.44,11.7,-6.8,42.3%,1.96,8.43
CC1(C)SCC(C(=O)O)N1C=O (stereo unspecified),-16,-6.9,-0.04,105%,1.66,2.9

SMILES,growth inhibition [1] [%],growth inhibition [2] [%],viability increase [3] [%],viability [4],inhibition [5] [%],RAM network inhibition [6] [%]
CC(C)Sc1nc(NCc2ccco2)c2c3c(sc2n1)COC(C)(C)C3,3.17,22.4,-8.23,56%,-0.26,7.33
Cc1nc2c3c4c(sc3n3c(SCC(=O)NCc5ccco5)nnc3n2n1)COC(C)(C)C4,-15.2,3.31,-6.89,88.7%,1.85,5.05
Cc1cc(C)n(-c2cc(=O)n(C)c(=O)n2C)n1,1.39,-9.85,-2.96,92.3%,0.755,4.35
NCCOc1ccccc1-c1ccccc1,-17.6,-14.4,-3,87.2%,2.3,2.4
O=C(CCS(=O)(=O)c1ccccc1)Nc1nc2c(s1)COc1ccccc1-2,-11.8,-10.9,-8.46,5.88% (active),1.32,3.55
CCN(CC)c1ccc(NC(=O)c2ccc(NC(=O)C3CCCO3)cc2)c(C)c1 (stereo unspecified),-6.83,3.42,1.38,94.8%,0.965,6.65
COc1cc(-c2nnn(CC#N)n2)ccc1OCc1ccccc1,-6.28,9.63,0.59,94.5%,1.28,1.51
CCOC(=O)C1=C(N)OC2=C(C(=O)CCC2)C1c1cccnc1 (stereo unspecified),-6.66,4.47,-2.49,104%,1.22,2.44
CC(=O)Nc1c(C(=O)c2ccc(F)cc2)oc2ccccc12,-23.1,-4.12,-3.23,87.4%,2.3,7.49
CC12COC3(C(=O)Nc4cccnc4)CC1CCC32C (stereo unspecified),-5.62,1.04,-2.08,109%,1.51,2.55
CCOC(=O)c1c(NC(=O)c2ccc(Cl)s2)sc(C)c1C,-6.9,-11.2,-8.89,12.6% (active),2.4,5.6
Cc1cc(C)n2nc(CCc3nc4nc(C)cc(C)n4n3)nc2n1,3.12,4.29,-1.49,94.8%,0.62,1.76
CCC(=O)Nc1cc(C)c(NC(=O)c2ccco2)cn1,-18.1,-13.9,0.56,98.5%,1.52,4.21
CCCc1nc2n[nH]c(N)c2c2c1CCC2,-24.2,-12.6,-5.25,92%,0.825,0.57
COc1ccc(N2CC(O)=C(c3nc(C)cs3)C2=N)cc1,8.87,5.31,-4.67,96.7%,1.6,3.27
Cc1ccccc1-c1ccc(Nc2ccc(N3CCOCC3)cc2)nn1,-3.44,15.8,-5.91,81%,0.46,2.5
CCOC(=O)N1CCC(NC(=O)C(Cc2ccccc2)NC(=O)C2CCCCC2)CC1 (stereo unspecified),-1.7,3.73,-2.92,100%,0.04,6.59
O=C(CCCOc1ccccc1)Nc1nnc(C2CCCO2)s1 (stereo unspecified),-23.6,-3.93,-2.89,102%,3.7,8.72
Cc1cc(C)nc(NS(=O)(=O)c2ccc(NC(=O)c3cccs3)cc2)n1,-11.4,-2.39,-2.29,97.7%,0.89,0.21
Cc1ccnc(Sc2nc3c(c(=O)[nH]c(=O)n3C)n2CCCc2ccccc2)n1,-17.7,2.31,-2.18,91.8%,1.6,1.4
